# Data from ChEMBL document CHEMBL1671683, “Activity of linezolid in an in vitro pharmacokinetic-pharmacodynamic model using different dosages and Staphylococcus aureus and Enterococcus faecalis strains with and without a hypermutator phenotype” (Antimicrob Agents Chemother, 2010).
# Legend:
# [1] = system: Staphylococcus aureus; assay: Bactericidal activity against 2 hrs peripheral compartment culture samples of Staphylococcus aureus RN4220 MutS2 in two-compartment pharmacokinetic/pharmacodynamic model assessed as effect on bacterial count at 600 mg, bid administered as 0.5 hr infusion; format: functional
# Outline: (§1)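 An 18-h culture concentrated 50-fold was injected into the peripheral compartment 3 h pre-sampling (~10^8 CFU/ml E. faecalis, 10^9 S. aureus). Counts came from dilution plating (detection limit 2–3 log10 CFU/ml), expressed as Δlog CFU/ml from treatment start. Run in duplicate.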
# [2] = Volume of distribution at steady state in two-compartment pharmacokinetic/pharmacodynamic model bid administered as 0.5 hr infusion over 24 hrs; settings: in vivo, iv; read-out: Vdss
# [3] = system: Staphylococcus aureus subsp. aureus RN4220; assay: ABBC (0 to 24 hrs) in Staphylococcus aureus RN4220 in two-compartment pharmacokinetic/pharmacodynamic model at 600 mg, bid administered as 0.5 hr infusion for 2 days
# Outline: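 Hollow-fibre two-compartment model in cation-adjusted, protein-free MH broth at 37°C. Human total-plasma linezolid profile simulated as 0.5-h infusion every 12 h for 48 h. Concentrated 18-h culture injected into the peripheral compartment 3 h before first sample, giving about 10^8 (E. faecalis) or 10^9 (S. aureus) CFU/ml. Viable counts by dilution plating over 0–24 h. Area indices calculated versus growth control curve. Duplicate runs.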
# [4] = system: Enterococcus faecalis; assay: Bactericidal activity against 13 hrs peripheral compartment culture samples of Enterococcus faecalis ATCC 29212 in two-compartment pharmacokinetic/pharmacodynamic model assessed as effect on bacterial count at 600 mg, bid administered as 0.5 hr infusion; format: functional; outline: as §1
# [5] = Mean residence time in two-compartment pharmacokinetic/pharmacodynamic model at 800 mg, bid administered as 0.5 hrs infusion; format: ADME, organism-based; settings: iv
# [6] = system: Enterococcus faecalis; assay: Bactericidal activity against 13 hrs peripheral compartment culture samples of Enterococcus faecalis Ef1497 in two-compartment pharmacokinetic/pharmacodynamic model assessed as effect on bacterial count at 800 mg, bid administered as 0.5 hr infusion; format: functional; outline: as §1
# [7] = system: Staphylococcus aureus; assay: Bactericidal activity against 12 hrs peripheral compartment culture samples of Staphylococcus aureus RN4220 in two-compartment pharmacokinetic/pharmacodynamic model assessed as effect on bacterial count at 600 mg, bid administered as 0.5 hr infusion; format: functional; outline: as §1
# [8] = system: Enterococcus faecalis; assay: Bactericidal activity against 12.5 hrs peripheral compartment culture samples of Enterococcus faecalis Ef1497 MutM3 in two-compartment pharmacokinetic/pharmacodynamic model assessed as effect on bacterial count at 200 mg, bid administered as 0.5 hr infusion; format: functional; outline: as §1
# [9] = system: Enterococcus faecalis; assay: Bactericidal activity against 14 hrs peripheral compartment culture samples of Enterococcus faecalis Ef1497 in two-compartment pharmacokinetic/pharmacodynamic model assessed as effect on bacterial count at 600 mg, bid administered as 0.5 hr infusion; format: functional; outline: as §1
# [10] = Residual concentration at the end of the administration interval in two-compartment pharmacokinetic/pharmacodynamic model at 600 mg, bid administered as 0.5 hr infusion over 24 hrs; format: ADME; settings: in vivo, iv
# [11] = system: Enterococcus faecalis; assay: Bactericidal activity against 0.5 hrs peripheral compartment culture samples of Enterococcus faecalis ATCC 29212 in two-compartment pharmacokinetic/pharmacodynamic model assessed as effect on bacterial count at 200 mg, bid administered as 0.5 hr infusion; format: functional
# Outline: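 Two-compartment hollow-fibre model in cation-adjusted, protein-free MH broth, 37°C. Linezolid given as simulated 0.5-h infusion twice daily. Inoculum grown 18 h, concentrated 50-fold and placed in the peripheral compartment 3 h before t0. Peripheral samples at set times counted by dilution plating. First 10-fold dilution not plated, limiting detection to 2–3 log10 CFU/ml. Δlog CFU/ml taken from t0 count. Duplicates.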
# [12] = system: Enterococcus faecalis; assay: Bactericidal activity against 13 hrs peripheral compartment culture samples of Enterococcus faecalis Ef1497 MutM3 in two-compartment pharmacokinetic/pharmacodynamic model assessed as effect on bacterial count at 600 mg, bid administered as 0.5 hr infusion; format: functional; outline: as §1
# [13] = system: Enterococcus faecalis; assay: Bactericidal activity against 12.5 hrs peripheral compartment culture samples of Enterococcus faecalis Ef1497 MutM3 in two-compartment pharmacokinetic/pharmacodynamic model assessed as effect on bacterial count at 600 mg, bid administered as 0.5 hr infusion; format: functional; outline: as §1
# [14] = Cmax in two-compartment pharmacokinetic/pharmacodynamic model at 200 mg, bid administered as 0.5 hrs infusion; format: ADME, organism-based; set-up: dose 200 mg; settings: iv
compound,measurement,setting,value
CC(=O)NC[C@H]1CN(c2ccc(N3CCOCC3)c(F)c2)C(=O)O1 [LINEZOLID],log10CFU/ml,[1],0.02
same,Vd,[2],100 L
same,ABBC,[3],-1.21 log10CFU/ml.hr
same,log10CFU/ml,[4],0.16
same,MRT,[5],6.55 h
same,log10CFU/ml,[6],-0.16
same,log10CFU/ml,[7],-0.15
same,log10CFU/ml,[8],0.23
same,log10CFU/ml,[9],0.13
same,Drug uptake,[10],1.26 µg/mL
same,log10CFU/ml,[11],-0.08
same,log10CFU/ml,[12],0.25
same,log10CFU/ml,[13],0.22
same,Cmax,[14],4380 ng/mL
